Screening data: PubChem BioAssay, The Scripps Research Institute Molecular Screening Center
Sampled rows, rich in hits. Any-hit rate of the full collection: about 2.9%.
PRMT1 inh – PRMT1 methyltransferase inhibitors, primary screen, biochemical, fluorescence polarization | Protein arginine N-methyltransferase 1 (Homo sapiens), Q99873 | recombinant PRMT1, activity-based probe fluorescence polarization | inhibition, % at 2.79 µM | 370,000 tested, 1.3% active;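 active means inhibition above about 21% made by adding two undisclosed values, limit read from the data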
HTRA1 inh – HTRA1 serine protease inhibitors, primary screen, biochemical, fluorescence polarization, HTS; Q92743; recombinant HTRA1, FP-rhodamine activity-based probe; inhibition, % at 5.96 µM; 340,000 tested, 0.5% active; AID 504803, 2011; in the data active means inhibition above about 36%;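 further: 0% = enzyme with DMSO and 100% = wells lacking enzyme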
TCR CD3 inh – inhibitors of human TCR-CD3 interaction, primary screen, biochemical, fluorescence, TAMRA-labeled TCR probe; AID 651800, 2012; T-cell receptor (TCR); inhibition, % at 9.4 µM; 360,000 tested, 0.37% active; in the data active means inhibition above about 19%;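 further: recombinant mutant TCR 2C K166C tagged with TAMRA read by polarization; 0% = receptor in buffer alone and 100% = receptor with positive control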
PAD4 inh – human PAD4 inhibitors, primary screen, biochemical, fluorescence polarization, 1536-well format. inhibition, % at 6.36 µM. Protein-arginine deiminase type-4 (Homo sapiens), Q9UM07. 330,000 tested, 0.41% active. recombinant PAD4, RCA probe fluorescence polarization;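 active means percent inhibition above a cutoff equal to the mean of all tested compounds plus 3 SD, cut at about 15% in these data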;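 further: 0% = PAD4 with RCA probe and DMSO and 100% = probe without PAD4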
Target sequence (Q9UM07 whole entry, looked up): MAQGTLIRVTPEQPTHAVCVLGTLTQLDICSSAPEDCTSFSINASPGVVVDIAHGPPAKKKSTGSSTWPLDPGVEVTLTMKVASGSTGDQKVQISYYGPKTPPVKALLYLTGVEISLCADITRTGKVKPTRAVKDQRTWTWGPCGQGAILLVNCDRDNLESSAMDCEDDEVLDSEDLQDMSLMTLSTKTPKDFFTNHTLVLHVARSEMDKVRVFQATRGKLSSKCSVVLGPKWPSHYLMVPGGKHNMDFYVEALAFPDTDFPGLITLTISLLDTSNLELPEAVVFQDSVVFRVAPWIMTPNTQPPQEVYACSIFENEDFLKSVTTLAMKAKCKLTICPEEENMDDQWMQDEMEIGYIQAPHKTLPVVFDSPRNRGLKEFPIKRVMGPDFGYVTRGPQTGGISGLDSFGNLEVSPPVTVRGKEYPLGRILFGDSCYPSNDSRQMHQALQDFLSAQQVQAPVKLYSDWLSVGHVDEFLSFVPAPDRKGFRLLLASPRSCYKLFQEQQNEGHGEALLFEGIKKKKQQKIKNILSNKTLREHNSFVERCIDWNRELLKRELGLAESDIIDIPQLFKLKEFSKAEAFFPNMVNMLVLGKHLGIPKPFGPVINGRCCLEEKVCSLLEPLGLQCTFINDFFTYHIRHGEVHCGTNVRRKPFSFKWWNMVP
SIAE primary – human SIAE inhibitors, primary screen, biochemical, fluorescence polarization, FP-Rh probe, 1536-well HTS; AID 1053197, 2014; inhibition, % at 9.66 µM; SIAE FP-Rh probe binding; 370,000 tested, 0.69% active;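 active means inhibition above a cutoff: mean of compounds within the control limits plus 3 SD of those, cut at about 17% in these data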;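 further: 0% = plate median of compound wells and 100% = probe without SIAE protein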
ABHD4 inh – ABHD4 inhibitors, primary screen, biochemical, fluorescence polarization, mouse. inhibition, % at 8.92 µM. 370,000 tested, 0.54% active. (Lyso)-N-acylphosphatidylethanolamine lipase (Mus musculus), Q8VD66. purified mABHD4, FP-Rh probe fluorescence polarization. AID 720543, 2013;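 active means inhibition exceeding the mean over every tested compound plus 3 SD, cut at about 30% in these data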;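 further: 0% = plate median of compound wells and 100% = S159A mutant with DMSO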
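Assay system: Wild-type mouse ABHD4 protein | Medium: HEPES pH 7.0 buffer, 150 mM NaCl, 0.01% Pluronic F-127 | Incubation: Enzyme–compound pre-incubation 45 min, then probe 60 min, both 25 °C | Technique: Fluorescence polarization with parallel and perpendicular emission, 525/598 nm | Evaluation: % inhibition of FP-Rh probe binding versus controls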
PAD4 confirm – human PAD4 inhibitors, confirmation, biochemical, fluorescence polarization | AID 488796, 2010 | recombinant PAD4, RCA probe fluorescence polarization | shares compounds with PAD4 inh | 1,200 tested, 28% active | inhibition, % at 6.36 µM;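 active means mean inhibition across replicates above the hit cutoff set by the earlier primary screen, cut at about 15% in these data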;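 further: inhibitors block active-site labeling by the probe so polarization falls; 0% = PAD4 with probe and DMSO and 100% = probe without PAD4 enzyme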
Numbers without * were called inactive; ! = not confirmed by another sample.

`CS(=O)(=O)c1ccccc1-c1nnc(NC(=O)c2ccc3ncsc3c2)o1` gave PRMT1 inh 28*, HTRA1 inh -1, TCR CD3 inh -2, PAD4 inh 22*, SIAE primary -2, ABHD4 inh 1 and PAD4 confirm 9.
CCOC(=O)c1c(C)sc2c1N(C(=O)CCl)c1cc(Cl)ccc1S2 was read as PRMT1 inh 2, HTRA1 inh -18, TCR CD3 inh 2, PAD4 inh 19*, SIAE primary -4, ABHD4 inh -2 and PAD4 confirm 43*.
O=[N+]([O-])c1cnc(N2CCCCC2)c([N+](=O)[O-])c1 was read as PRMT1 inh 9, HTRA1 inh 25, TCR CD3 inh 6, PAD4 inh 41*, SIAE primary 9, ABHD4 inh 20 and PAD4 confirm -3.
For Cc1ccc(C)c(NC(=O)CSc2c(C)n[nH]c2C)c1 the results were PRMT1 inh 5, HTRA1 inh -1, TCR CD3 inh 5, PAD4 inh -3, SIAE primary 0 and ABHD4 inh 1.
Screening O=C(CCNC(=O)c1ccccc1)Nc1ccc(Cl)c(S(=O)(=O)N2CCCCC2)c1 returned PRMT1 inh 4, HTRA1 inh -15, TCR CD3 inh 2, PAD4 inh 19*, SIAE primary 2, ABHD4 inh 0 and PAD4 confirm 0.
For CC(C)C(=O)N(c1ccc2oc(=O)sc2c1)S(=O)(=O)c1ccccc1 the results were PRMT1 inh 48*, HTRA1 inh 6, TCR CD3 inh -6, PAD4 inh 24*, SIAE primary -31, ABHD4 inh 6 and PAD4 confirm 3.
For O=C(NCc1ccco1)OC1CCC12CCC(c1ccccc1)CC2 (stereo not given) the results were PRMT1 inh 0, SIAE primary 2 and ABHD4 inh -22.
Screening CCCCn1[nH]c(-c2ccccc2)cc1=O returned PRMT1 inh 0, HTRA1 inh 1, TCR CD3 inh 5, PAD4 inh 45*, SIAE primary 9, ABHD4 inh -11 and PAD4 confirm -5.
`COc1ccc2nc(C)cc(SCC(=O)N/N=C/c3cccc4ccccc34)c2c1` gave PRMT1 inh -2, HTRA1 inh -8, TCR CD3 inh 1, PAD4 inh -1, SIAE primary -6 and ABHD4 inh -3.
`CC(C)(C)S(=O)N1C[C@@H]2CC(=O)C=C2[C@H]1CCO` (stereo not given in full) gave PRMT1 inh 4, TCR CD3 inh -10, SIAE primary 3 and ABHD4 inh 5.
CCCOc1ccc(C(=O)N2CCC(Oc3cccnc3)CC2)cc1 was read as PRMT1 inh -3, SIAE primary 3 and ABHD4 inh 4.
`C[C@H]1C2CC(OC(=O)Nc3ccc(F)cc3)C(C2)[C@H]2CCCCN21` (stereo not given in full) gave PRMT1 inh 3, SIAE primary 4 and ABHD4 inh -3.
For CCOc1ccc(OCCC(=O)OCC(=O)Nc2ccc3c(c2)OCO3)cc1 the results were PRMT1 inh 2, HTRA1 inh 3, TCR CD3 inh -4, PAD4 inh -7, SIAE primary 2 and ABHD4 inh 6.
CCSc1nc2ccccc2[nH]1 was read as PRMT1 inh 2, HTRA1 inh 7, TCR CD3 inh -3, PAD4 inh 17*!, SIAE primary -5, ABHD4 inh -1 and PAD4 confirm 6.
Screening COc1ccc(/C=N/Nc2nnc(C)n2N)cc1OC(C)=O returned PRMT1 inh 4, HTRA1 inh -2, TCR CD3 inh -2, PAD4 inh 45*, SIAE primary 3, ABHD4 inh 3 and PAD4 confirm 5.
c1ccc(OCCOCCOc2ccccc2)cc1 was read as PRMT1 inh 1, HTRA1 inh -8, TCR CD3 inh -8, SIAE primary 3 and ABHD4 inh 0.
Screening CC(C)CNc1cccc2c1S(=O)(=O)N(Cc1cn(Cc3ccc(C(F)(F)F)cc3)nn1)Cc1ccccc1O2 returned PRMT1 inh -1, SIAE primary 2 and ABHD4 inh 7.
CCOC(=O)[C@@]12CCCC=C1N(CCc1ccc(Cl)cc1)C(=O)[C@H]2CC(=O)NCC1CCCCC1 was read as PRMT1 inh 5, SIAE primary -6 and ABHD4 inh 9.
`CN(C)C(=O)C[C@H]1C[C@@H]2c3cc(NC(=O)NC4CCCC4)ccc3O[C@@H]2[C@@H](CO)O1` gave PRMT1 inh 1, TCR CD3 inh 2, SIAE primary 8 and ABHD4 inh -1.
Screening COc1ccc(-c2nnc3sc(-c4ccccn4)nn23)cc1 returned PAD4 inh -5.
For COC(=O)[C@H](C(C)C)N1Cc2nnn(Cc3ccc(C)cc3)c2-c2ccccc2S1(=O)=O the results were PRMT1 inh 4, SIAE primary -1 and ABHD4 inh 2.
For Cc1ccc(C(=O)NCC(=O)OCC(=O)NC2CCS(=O)(=O)C2)cc1C (stereo not given) the results were PRMT1 inh 3, HTRA1 inh 3, TCR CD3 inh -2, PAD4 inh 35*, SIAE primary -1, ABHD4 inh -6 and PAD4 confirm 4.
`CC(=O)Nc1nonc1NC(C)=O` gave PRMT1 inh -3, HTRA1 inh 3, TCR CD3 inh 1, PAD4 inh -1, SIAE primary 2 and ABHD4 inh 3.
`CCC(=O)N(Cc1cc(=O)[nH]c2ccccc12)c1cccc(C)c1` gave PRMT1 inh -1, HTRA1 inh -16, TCR CD3 inh 1, PAD4 inh 46*, SIAE primary 1, ABHD4 inh -3 and PAD4 confirm 33*.
